ChEMBL document CHEMBL3227917, “Structure-activity relationships of dimeric Catharanthus alkaloids. 2. Experimental antitumor activities of N-substituted deacetylvinblastine amide (vindesine) sulfates” (J Med Chem, 1979)

Key:
[1] = Antitumor activity against mouse Ridgway osteogenic sarcoma allografted in AKR mouse assessed as tumor growth inhibition at 0.40 mg/kg, ip administered daily for 8 to 10 days compound treatment commenced 8 days after tumor implantation; type: functional; conditions: route intraperitoneal, read-out: TGI
[2] = Antitumor activity against mouse Gardner lymphosarcoma allografted in C3H mouse assessed as tumor growth inhibition at 0.20 mg/kg, ip administered daily for 8 to 10 days; type: functional; conditions: route intraperitoneal, read-out: TGI
Outline: (§1)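 Gardner lymphosarcoma in C3H mice; sulfate salts unless noted, given ip daily for 8–10 days, treatment starting 8 days after tumor implantation. Tumor growth inhibition scored as –, 0–25%; +, 26–50%; ++, 51–75%; +++, 76–100%; T, lethal to ≥5 of 10 animals per group. Average of one or more tests.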

[3] = Antitumor activity against mouse Gardner lymphosarcoma allografted in C3H mouse assessed as tumor growth inhibition at 0.40 mg/kg, ip administered daily for 8 to 10 days; type: functional; conditions: route intraperitoneal, read-out: TGI; outline: as §1
[4] = Antitumor activity against mouse Ridgway osteogenic sarcoma allografted in AKR mouse assessed as tumor growth inhibition at 0.20 mg/kg, ip administered daily for 8 to 10 days compound treatment commenced 8 days after tumor implantation; type: functional; conditions: route intraperitoneal, read-out: TGI
[5] = Antitumor activity against mouse Gardner lymphosarcoma allografted in C3H mouse assessed as tumor growth inhibition at 0.10 mg/kg, ip administered daily for 8 to 10 days; type: functional; conditions: route intraperitoneal, read-out: TGI; outline: as §1
[6] = tested on: Mus musculus; assay: Toxicity in C3H mouse allografted with mouse Gardner lymphosarcoma assessed as lethality at 0.40 mg/kg, ip administered daily for 8 to 10 days; type: organism-based; design: dose 0.4 mg/kg, route intraperitoneal; conditions: in vivo, 0.4 mg/kg
Outline: (§2)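 Tumor-bearing mice given sulfate salts ip daily for 8–10 days; values are the average of one or more tests. Toxic means lethal to ≥5 of 10 animals per group.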

[7] = tested on: Mus musculus; assay: Toxicity in AKR mouse allografted with mouse Ridgway osteogenic sarcoma assessed as lethality at 0.40 mg/kg, ip administered daily for 8 to 10 days compound treatment commenced 8 days after tumor implantation; type: organism-based; design: dose 0.4 mg/kg, route intraperitoneal; conditions: in vivo, 0.4 mg/kg; outline: as §2
[8] = Antitumor activity against mouse Gardner lymphosarcoma allografted in C3H mouse assessed as tumor growth inhibition at 0.05 mg/kg, ip administered daily for 8 to 10 days; type: functional; conditions: route intraperitoneal, read-out: TGI; outline: as §1
[9] = tested on: B16; assay: Antitumor activity against mouse B16 cells allografted in C57BL/6 mouse assessed as prolongation of host survival at 0.60 mg/kg, ip administered on days 1,5 and 9; type: functional; conditions: route intraperitoneal
Outline: (§3)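 B16 melanoma cells (10⁶ inoculum) implanted ip in C57BL/6 mice; groups of 10. Sulfate salts unless noted, given ip on days 1, 5 and 9. Single test. Survival prolongation is expressed as percent versus controls, with survivors counted on day 60. Toxic means deaths of ≥5 of 10 animals before the first control death.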

[10] = tested on: B16; assay: Antitumor activity against mouse B16 cells allografted in C57BL/6 mouse assessed as prolongation of host survival at 0.90 mg/kg, ip administered on days 1,5 and 9; type: functional; conditions: route intraperitoneal; outline: as §3
[11] = tested on: B16; assay: Antitumor activity against mouse B16 cells allografted in C57BL/6 mouse assessed as prolongation of host survival at 1.20 mg/kg, ip administered on days 1,5 and 9; type: functional; conditions: route intraperitoneal; outline: as §3
[12] = tested on: CHO; assay: Mitotic arrest in CHO cells assessed as increase in cell accumulation at 0.002 ug/ml; type: functional, Cricetulus griseus
Outline: (§4)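 Chinese hamster ovary cells in tissue culture, scored for mitotic arrest as increase in cells in mitotic arrest over control: +++, 40–50%; ++, 15–40%; +, 10–15%; ±, 7–10%; –, 3–7%. Cytotoxicity noted separately.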

[13] = tested on: CHO; assay: Mitotic arrest in CHO cells assessed as increase in cell accumulation at 0.02 ug/ml; type: functional, Cricetulus griseus; outline: as §4
[14] = tested on: CHO; assay: Mitotic arrest in CHO cells assessed as increase in cell accumulation at 0.2 ug/ml; type: functional, Cricetulus griseus; outline: as §4

Structure (SMILES) | inhibition in vivo at 0.2 mg/kg [2] [%] | inhibition in vivo at 0.4 mg/kg [3] [%] | inhibition in vivo at 0.1 mg/kg [5] [%] | further results
CCCCCCNC(=O)[C@@]1(O)[C@H](O)[C@]2(CC)C=CCN3CC[C@@]4(c5cc([C@@]6(C(=O)OC)C[C@@H]7CN(CCc8c6[nH]c6ccccc86)C[C@](O)(CC)C7)c(OC)cc5N(C)[C@@H]14)[C@@H]32 | 26 | 0 | – | inhibition in vivo at 0.4 mg/kg [1]: 0%; inhibition in vivo at 0.2 mg/kg [4]: 0%
CC[C@]1(O)C[C@H]2CN(CCc3c([nH]c4ccccc34)[C@@](C(=O)OC)(c3cc4c(cc3OC)N(C)[C@H]3[C@@](O)(C(=O)NC5CCCCC5)[C@H](O)[C@]5(CC)C=CCN6CC[C@]43[C@@H]65)C2)C1 | 0 | 26 | – | inhibition in vivo at 0.4 mg/kg [1]: 51%; inhibition in vivo at 0.2 mg/kg [4]: 26%
C=CCNC(=O)[C@@]1(O)[C@H](O)[C@]2(CC)C=CCN3CC[C@@]4(c5cc([C@@]6(C(=O)OC)C[C@@H]7CN(CCc8c6[nH]c6ccccc86)C[C@](O)(CC)C7)c(OC)cc5N(C)[C@@H]14)[C@@H]32.O=S(=O)(O)O | 76 | – | 0 | Activity [6]: Toxic
C#CCNC(=O)[C@@]1(O)[C@H](O)[C@]2(CC)C=CCN3CC[C@@]4(c5cc([C@@]6(C(=O)OC)C[C@@H]7CN(CCc8c6[nH]c6ccccc86)C[C@](O)(CC)C7)c(OC)cc5N(C)[C@@H]14)[C@@H]32.O=S(=O)(O)O | 76 | – | 51 | Activity [6]: Toxic
CC[C@]1(O)C[C@H]2CN(CCc3c([nH]c4ccccc34)[C@@](C(=O)OC)(c3cc4c(cc3OC)N(C)[C@H]3[C@@](O)(C(=O)N5CCCC5)[C@H](O)[C@]5(CC)C=CCN6CC[C@]43[C@@H]65)C2)C1.O=S(=O)(O)O | 0 | – | – | Activity [7]: Toxic; inhibition in vivo at 0.2 mg/kg [4]: 51%; Activity [6]: Toxic
CC[C@]1(O)C[C@H]2CN(CCc3c([nH]c4ccccc34)[C@@](C(=O)OC)(c3cc4c(cc3OC)N(C)[C@H]3[C@@](O)(C(=O)NCCC#N)[C@H](O)[C@]5(CC)C=CCN6CC[C@]43[C@@H]65)C2)C1 | 76 | 76 | 0 | inhibition in vivo at 0.05 mg/kg [8]: 0%
CC[C@]1(O)C[C@H]2CN(CCc3c([nH]c4ccccc34)[C@@](C(=O)OC)(c3cc4c(cc3OC)N(C)[C@H]3[C@@](O)(C(=O)NCC(O)CO)[C@H](O)[C@]5(CC)C=CCN6CC[C@]43[C@@H]65)C2)C1 (stereo partly specified) | 26 | 51 | – | inhibition in vivo at 0.4 mg/kg [1]: 76%; inhibition in vivo at 0.2 mg/kg [4]: 26%
CCCCCCCCCCCCCCCCCC(=O)OCCNC(=O)[C@@]1(O)[C@H](O)[C@]2(CC)C=CCN3CC[C@@]4(c5cc([C@@]6(C(=O)OC)C[C@@H]7CN(CCc8c6[nH]c6ccccc86)C[C@](O)(CC)C7)c(OC)cc5N(C)[C@@H]14)[C@@H]32 | 51 | 76 | 0 | inhibition in vivo at 0.05 mg/kg [8]: 0%
CC[C@]1(O)C[C@H]2CN(CCc3c([nH]c4ccccc34)[C@@](C(=O)OC)(c3cc4c(cc3OC)N(C)[C@H]3[C@@](O)(C(=O)NCCSC(c5ccccc5)(c5ccccc5)c5ccccc5)[C@H](O)[C@]5(CC)C=CCN6CC[C@]43[C@@H]65)C2)C1 | 0 | 0 | 0 | survival at 0.6 mg/kg [9]: 0%; survival at 0.9 mg/kg [10]: 1%; survival at 1.2 mg/kg [11]: 4%
CC[C@]1(O)C[C@H]2CN(CCc3c([nH]c4ccccc34)[C@@](C(=O)OC)(c3cc4c(cc3OC)N(C)[C@H]3[C@@](O)(C(=O)NCCSC(c5ccc(OC)cc5)(c5ccc(OC)cc5)c5ccc(OC)cc5)[C@H](O)[C@]5(CC)C=CCN6CC[C@]43[C@@H]65)C2)C1 | 0 | 0 | 0 | survival at 0.6 mg/kg [9]: 16%; survival at 0.9 mg/kg [10]: 28%; survival at 1.2 mg/kg [11]: 35%
CC[C@]1(O)C[C@H]2CN(CCc3c([nH]c4ccccc34)[C@@](C(=O)OC)(c3cc4c(cc3OC)N(C)[C@H]3[C@@](O)(C(=O)NCCSSCCNC(C)=O)[C@H](O)[C@]5(CC)C=CCN6CC[C@]43[C@@H]65)C2)C1 | 0 | 51 | 0 | survival at 0.6 mg/kg [9]: 93%; survival at 0.9 mg/kg [10]: 118%; survival at 1.2 mg/kg [11]: 127%
CC[C@]1(O)C[C@H]2CN(CCc3c([nH]c4ccccc34)[C@@](C(=O)OC)(c3cc4c(cc3OC)N(C)[C@H]3[C@@](O)(C(=O)NCC=O)[C@H](O)[C@]5(CC)C=CCN6CC[C@]43[C@@H]65)C2)C1 | 76 | 76 | 26 | inhibition in vivo at 0.05 mg/kg [8]: 0%
CC[C@]1(O)C[C@H]2CN(CCc3c([nH]c4ccccc34)[C@@](C(=O)OC)(c3cc4c(cc3OC)N(C)[C@H]3[C@@](O)(C(=O)NCC(OC)OC)[C@H](O)[C@]5(CC)C=CCN6CC[C@]43[C@@H]65)C2)C1.O=S(=O)(O)O | 76 | – | 76 | inhibition in vivo at 0.05 mg/kg [8]: 0%; Activity [6]: Toxic
CC[C@]1(O)C[C@H]2CN(CCc3c([nH]c4ccccc34)[C@@](C(=O)OC)(c3cc4c(cc3OC)N(C)[C@H]3[C@@](O)(C(=O)NCCC(=N)OC)[C@H](O)[C@]5(CC)C=CCN6CC[C@]43[C@@H]65)C2)C1 | 0 | 0 | 0 | inhibition in vivo at 0.05 mg/kg [8]: 0%
CC[C@]1(O)C[C@H]2CN(CCc3c([nH]c4ccccc34)[C@@](C(=O)OC)(c3cc4c(cc3OC)N(C)[C@H]3[C@@](O)(C(=O)NCCc5ccc(O)cc5)[C@H](O)[C@]5(CC)C=CCN6CC[C@]43[C@@H]65)C2)C1 | 0 | 26 | 0 | survival at 0.6 mg/kg [9]: 125%; survival at 0.9 mg/kg [10]: 152%; survival at 1.2 mg/kg [11]: 190%
CC[C@]1(O)C[C@H]2CN(CCc3c([nH]c4ccccc34)[C@@](C(=O)OC)(c3cc4c(cc3OC)N(C)[C@H]3[C@@](O)(C(=O)NCCc5ccc(O)c(O)c5)[C@H](O)[C@]5(CC)C=CCN6CC[C@]43[C@@H]65)C2)C1 | 0 | 26 | 0 | survival at 0.6 mg/kg [9]: 28%; survival at 0.9 mg/kg [10]: 128%; survival at 1.2 mg/kg [11]: 154%
CC[C@]1(O)C[C@H]2CN(CCc3c([nH]c4ccccc34)[C@@](C(=O)OC)(c3cc4c(cc3OC)N(C)[C@H]3[C@@](O)(C(=O)OC)[C@H](O)[C@]5(CC)C=CCN6CC[C@]43[C@@H]65)C2)C1 | – | – | – | Activity [12]: 3%; Activity [13]: 40%
COc1cc2c(c(OC)c1OC)-c1ccc(OC)c(=O)cc1[C@@H](NC(C)=O)CC2 [COLCHICINE] | – | – | – | Activity [14]: 15%; Activity [13]: 3%
